From ChEMBL document CHEMBL1148971, “Bioactive rearranged and halogenated semisynthetic derivatives of the marine natural product sarcophine” (J Nat Prod, 2004)
Activity calls are given as the source filed them. The rule behind the calls is not given here.

Columns and labels:
Format in all cases: functional, cell-based
[1] = system: +SA cell; test: Antiproliferative activity against mouse +SA cells assessed as decrease in cell growth up to 100 uM after 4 days by MTT assay
Procedure, shortened: (§1)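 Highly malignant +SA mouse mammary epithelial cells were grown in serum-free medium with 10 ng/mL EGF and 10 µg/mL insulin as mitogens. Cells were seeded at 5 × 10^4 cells/well, 6 wells per group, and fed medium containing compound over 0.01-1000 µM for 4 days. Viable cell number was read by MTT colorimetric assay and reported as mean cell count/well + SEM.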

[2] = system: +SA cell; test: Antiproliferative activity against mouse +SA cells assessed as decrease in cell growth at 0 to 10 uM after 4 days by MTT assay; procedure, shortened: as §1
[3] = system: +SA cell; test: Antiproliferative activity against mouse +SA cells assessed as decrease in cell growth at 100 to 1000 uM after 4 days by MTT assay; procedure, shortened: as §1

Structure (SMILES) | Activity [1] | Activity [2] | Activity [3]
CC1=C2CC/C(C)=C/CC/C(C)=C/CC/C(C)=C/[C@@H]2OC1=O | Active |  | 
CC1=C2CC/C(C)=C/CC[C@@H](C)C(=O)CC/C(C)=C/[C@@H]2OC1=O | inactive |  | 
CC1=C2CC/C(C)=C/CC[C@]3(C)O[C@H]3CC/C(C)=C/[C@@H]2OC1=O |  | inactive | Active
CC1=C2CC[C@H](C)[C@H]3CC[C@](C)(O)[C@H](CC/C(C)=C/[C@@H]2OC1=O)O3 (mixture of isomers) | inactive |  | 
CC1=C2CC[C@@](C)(O)CCC[C@](C)(O)[C@@H]3CC[C@@](C)(C[C@@H]2OC1=O)O3 (relative stereo) | inactive |  | 
CC1=C2CC[C@H](C)[C@@H]3CC[C@](C)(O)[C@H](CC/C(C)=C/[C@@H]2OC1=O)O3 (relative stereo) | inactive |  | 
CC1=C2CC[C@H](C)[C@@H]3CC[C@](C)(O)[C@H](CC[C@@](C)(O)C[C@@H]2OC1=O)O3 (relative stereo) | inactive |  | 
CC1=C2CC[C@]3(C)O[C@@H](CC/C(C)=C/[C@@H]2OC1=O)[C@@](C)(O)CC[C@@H]3Br (relative stereo) | Active |  | 
CC1=C2CC[C@]3(C)O[C@@H](CC/C(C)=C/[C@@H]2OC1=O)[C@@](C)(O)CC[C@H]3Br (relative stereo) | inactive |  | 
